Experimental data as given in ChEMBL document CHEMBL3627597, “Synthesis of Fluorine-Containing Phosphodiesterase 10A (PDE10A) Inhibitors and the In Vivo Evaluation of F-18 Labeled PDE10A PET Tracers in Rodent and Nonhuman Primate” (J Med Chem, 2015).

Experiments:
[1] = test system: Rattus norvegicus; test: Biodistribution in Sprague-Dawley rat fat tissue at 1.48 to 2.22 MBq, iv measured at 5 mins by gamma counting analysis; format: ADME, organism-based, Adipose tissue; settings: in vivo
How it was run: (§1)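 Male Sprague-Dawley rats (250 - 400 g), tail-vein injection of 1.48 - 2.22 MBq radiotracer under 2.5% isoflurane in oxygen; n=4 per time point, euthanized at 5, 30 and 60 min p.i. Brain regions obtained by gross dissection; peripheral tissues collected. Samples weighed, gamma-counted against a diluted-injectate standard; %ID/g calculated.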

[2] = test system: Kidney; test: Biodistribution in Sprague-Dawley rat kidney at 1.48 to 2.22 MBq, iv measured at 5 mins by gamma counting analysis; format: ADME, organism-based; settings: in vivo; how it was run: as §1
[3] = test system: Muscle tissue; test: Biodistribution in Sprague-Dawley rat muscle at 1.48 to 2.22 MBq, iv measured at 5 mins by gamma counting analysis; format: ADME, organism-based; settings: in vivo; how it was run: as §1
[4] = test system: Nucleic Acid; test: Ratio of drug level in striatum to temporal region in cynomolgus monkey at 185 to 259 MBq, iv measured at 70 mins by micro PET image analysis; format: ADME, organism-based, Macaca fascicularis; settings: in vivo
How it was run: (§2)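 Adult male cynomolgus macaques (~4–6 kg), three independent PET studies per tracer on a microPET Focus 220. Animals fasted 12 h and anesthetized with ketamine (10 mg/kg) plus glycopyrrolate (0.13 mg/kg) i.m. A 10 min positioning transmission scan and a 45 min attenuation transmission scan were run, then a 3 h dynamic emission scan after venous tracer injection. Regional TACs came from ROIs, expressed as SUV (body weight, injected dose).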

[5] = test system: Nucleic Acid; test: Ratio of drug level in striatum to occipital in cynomolgus monkey at 185 to 259 MBq, iv measured at 70 mins by micro PET image analysis; format: ADME, organism-based, Macaca fascicularis; settings: in vivo; how it was run: as §2
[6] = test system: Brain; test: Biodistribution in Sprague-Dawley rat brain at 1.48 to 2.22 MBq, iv measured at 5 mins by gamma counting analysis; format: ADME, organism-based; settings: in vivo; how it was run: as §1
[7] = test system: Nucleic Acid; test: Ratio of drug level in striatum to frontal in cynomolgus monkey at 185 to 259 MBq, iv measured at 70 mins by micro PET image analysis; format: ADME, organism-based, Macaca fascicularis; settings: in vivo; how it was run: as §2
[8] = test system: Nucleic Acid; test: Ratio of drug level in striatum to cerebellum in cynomolgus monkey at 185 to 259 MBq, iv measured at 70 mins by micro PET image analysis; format: ADME, organism-based, Macaca fascicularis; settings: in vivo; how it was run: as §2
[9] = test system: Nucleic Acid; test: Ratio of drug level in striatum to white matter in cynomolgus monkey at 185 to 259 MBq, iv measured at 70 mins by micro PET image analysis; format: ADME, organism-based, Macaca fascicularis; settings: in vivo; how it was run: as §2
[10] = test system: Liver; test: Biodistribution in Sprague-Dawley rat liver at 1.48 to 2.22 MBq, iv measured at 30 mins by gamma counting analysis; format: ADME, organism-based; settings: in vivo, 0.5 h; how it was run: as §1
[11] = test system: Nucleic Acid; test: Ratio of drug level in striatum to temporal region in cynomolgus monkey at 185 to 259 MBq, iv measured at 40 mins by micro PET image analysis; format: ADME, organism-based, Macaca fascicularis; settings: in vivo; how it was run: as §2
[12] = test system: Caudate; test: Drug uptake in cynomolgus monkey caudate at 185 to 259 MBq, iv measured over 180 mins by micro PET image analysis; format: ADME, organism-based, Macaca fascicularis, Caudate nucleus; settings: in vivo, 3 h
How it was run: (§3)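 Adult male cynomolgus macaques (~4–6 kg), three studies per tracer, fasted 12 h. Induction with ketamine 10 mg/kg plus glycopyrrolate 0.13 mg/kg i.m. Transmission scans of 10 min for positioning and 45 min for attenuation correction, then a 3 h dynamic microPET emission scan after venous injection of 185 - 259 MBq. ROI time-activity curves expressed as SUV (body weight and injected dose).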

[13] = test system: Muscle tissue; test: Biodistribution in Sprague-Dawley rat muscle at 1.48 to 2.22 MBq, iv measured at 60 mins by gamma counting analysis; format: ADME, organism-based; settings: in vivo, 1 h; how it was run: as §1
[14] = test system: Putamen; test: Drug uptake in cynomolgus monkey putamen at 185 to 259 MBq, iv measured over 180 mins by micro PET image analysis; format: ADME, organism-based, Macaca fascicularis; settings: in vivo, 3 h; how it was run: as §3
[15] = test system: Muscle tissue; test: Biodistribution in Sprague-Dawley rat muscle at 1.48 to 2.22 MBq, iv measured at 30 mins by gamma counting analysis; format: ADME, organism-based; settings: in vivo, 0.5 h; how it was run: as §1
[16] = test system: Nucleic Acid; test: Ratio of drug level in striatum to white matter in cynomolgus monkey at 185 to 259 MBq, iv measured at 40 mins by micro PET image analysis; format: ADME, organism-based, Macaca fascicularis; settings: in vivo; how it was run: as §2
[17] = Metabolic stability in cynomolgus monkey plasma assessed as compound remaining at 185 to 259 MBq, iv measured at 60 mins by HPLC analysis; format: ADME, organism-based, Macaca fascicularis; settings: read-out: Stability
How it was run: (§4)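 Arterial blood (~1.5 mL) drawn at 2, 15, 30, 60 and 90 min p.i. into heparinized syringes, then centrifuged to plasma. Plasma deproteinated with 2 parts ice-cold methanol. Extract run on C-18 HPLC, MeCN/0.1 M ammonium formate pH 4.5, 0.9 mL/min, UV 254 nm. 1-min fractions over 16 min were well-counted and decay-corrected; parent percentage taken from recovered activity.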

[18] = Ratio of drug level in striatum to cerebellum in Sprague-Dawley rat at 1.48 to 2.22 MBq, iv measured at 5 to 30 mins by gamma counting analysis; format: ADME, organism-based; settings: in vivo
How it was run: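 Striatum, cerebellum and cortex obtained by gross dissection from Sprague-Dawley rats (250 - 400 g, n=4 per time point) after tail-vein injection of 1.48 - 2.22 MBq under isoflurane anesthesia. Tissues weighed and gamma-counted with an injectate standard to give %ID/g; ratios taken from striatal versus non-target uptake.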

[19] = test system: Blood; test: Biodistribution in Sprague-Dawley rat blood at 1.48 to 2.22 MBq, iv measured at 60 mins by gamma counting analysis; format: ADME, organism-based; settings: in vivo, 1 h; how it was run: as §1
[20] = test system: Liver; test: Biodistribution in Sprague-Dawley rat liver at 1.48 to 2.22 MBq, iv measured at 60 mins by gamma counting analysis; format: ADME, organism-based; settings: in vivo, 1 h; how it was run: as §1
[21] = Metabolic stability in cynomolgus monkey plasma assessed as compound remaining at 185 to 259 MBq, iv measured at 90 mins by HPLC analysis; format: ADME, organism-based, Macaca fascicularis; settings: read-out: Stability; how it was run: as §4
[22] = test system: Blood; test: Biodistribution in Sprague-Dawley rat blood at 1.48 to 2.22 MBq, iv measured at 5 mins by gamma counting analysis; format: ADME, organism-based; settings: in vivo; how it was run: as §1
[23] = test system: Kidney; test: Biodistribution in Sprague-Dawley rat kidney at 1.48 to 2.22 MBq, iv measured at 60 mins by gamma counting analysis; format: ADME, organism-based; settings: in vivo, 1 h; how it was run: as §1
[24] = test system: Kidney; test: Biodistribution in Sprague-Dawley rat kidney at 1.48 to 2.22 MBq, iv measured at 30 mins by gamma counting analysis; format: ADME, organism-based; settings: in vivo, 0.5 h; how it was run: as §1
[25] = test system: Nucleic Acid; test: Ratio of drug level in striatum to hippocampus in cynomolgus monkey at 185 to 259 MBq, iv measured at 70 mins by micro PET image analysis; format: ADME, organism-based, Macaca fascicularis; settings: in vivo; how it was run: as §2
[26] = test system: Nucleic Acid; test: Ratio of drug level in striatum to midbrain region in cynomolgus monkey at 185 to 259 MBq, iv measured at 70 mins by micro PET image analysis; format: ADME, organism-based, Macaca fascicularis, Brain; settings: in vivo; how it was run: as §2
[27] = test system: Nucleic Acid; test: Ratio of drug level in striatum to frontal in cynomolgus monkey at 185 to 259 MBq, iv measured at 40 mins by micro PET image analysis; format: ADME, organism-based, Macaca fascicularis; settings: in vivo; how it was run: as §2
[28] = test system: Liver; test: Biodistribution in Sprague-Dawley rat liver at 1.48 to 2.22 MBq, iv measured at 5 mins by gamma counting analysis; format: ADME, organism-based; settings: in vivo; how it was run: as §1
[29] = Metabolic stability in cynomolgus monkey plasma assessed as compound remaining at 185 to 259 MBq, iv measured at 15 mins by HPLC analysis; format: ADME, organism-based, Macaca fascicularis; settings: read-out: Stability; how it was run: as §4
[30] = test system: Plasma; test: Retention time of the compound in cynomolgus monkey plasma at 185 to 259 MBq, iv by HPLC analysis; format: ADME, organism-based, Macaca fascicularis; how it was run: as §4
[31] = test system: Blood; test: Biodistribution in Sprague-Dawley rat blood at 1.48 to 2.22 MBq, iv measured at 30 mins by gamma counting analysis; format: ADME, organism-based; settings: in vivo, 0.5 h; how it was run: as §1

Drug uptake [1]: 0.119 % ID/g
Drug uptake [2]: 1.789 % ID/g
Drug uptake [3]: 0.166 % ID/g
Ratio [4]: > 5
Ratio [5]: > 5
Drug uptake [6]: 0.092 % ID/g
Ratio [7]: > 5
Ratio [8]: > 5
Ratio [9]: > 5
Drug uptake [10]: 3.17 % ID/g
Ratio [11]: > 3
Drug uptake [12]: Active
Drug uptake [13]: 0.134 % ID/g
Drug uptake [14]: Active
Drug uptake [15]: 0.156 % ID/g
Ratio [16]: > 3
remaining at 1 h [17]: 55%
Ratio [18]: > 2
Drug uptake [19]: 0.287 % ID/g
Drug uptake [20]: 1.8 % ID/g
remaining at 1.5 h [21]: 45%
Drug uptake [22]: 0.343 % ID/g
Drug uptake [23]: 0.841 % ID/g
Drug uptake [24]: 1.022 % ID/g
Ratio [25]: > 5
Ratio [26]: > 5
Ratio [27]: > 3
Drug uptake [28]: 4.24 % ID/g
remaining at 0.25 h [29]: 90%
Retention_time [30]: 10.5 min
Drug uptake [31]: 0.306 % ID/g
SMILES: Cn1cc(-c2ccncc2)c(-c2ccc(OCc3nc4ccccc4cc3OCC[18F])cc2)n1
